Test [1] concerns HCT-8. Description: Cytotoxicity against human HCT8 cells by MTT assay. In kind it is functional, cell-based. Summed up:
(§1)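 MTT cytotoxicity assay on five human carcinoma lines: A549 (lung), Bel-7402 (liver), BGC-823 (stomach), HCT-8 (colon) and A2780 (ovarian). The assay was run following a published procedure. The read-out is an IC50.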
A general note: Tetrazolium assays rely on reduction of a dye to a coloured formazan, in cell work by metabolically active cells.

The test system of test [2] is RAW264.7. The test can be described thus: Inhibition of LPS-induced nitric oxide production in mouse RAW264.7 cells at 5 uM. In kind it is functional.
In test [3] the test system is A2780. The test can be described thus: Cytotoxicity against human A2780 cells by MTT assay. In kind it is functional, cell-based. In outline:
as §1

Test [4] concerns BGC-823. The test can be described thus: Cytotoxicity against human BGC823 cells by MTT assay. In kind it is functional, cell-based. In outline: as §1
Test [5] relates to A549. Description: Cytotoxicity against human A549 cells by MTT assay. In kind it is functional, cell-based. In outline: as §1
The test system of test [6] is Bel-7402. The test can be described thus: Cytotoxicity against human Bel7402 cells by MTT assay. In kind it is functional, cell-based. In outline:
as §1

Molecules are shown by their SMILES. Some results are limits rather than exact numbers.

As to `CC(=O)OC[C@@]12[C@@H](OC(=O)c3ccoc3)CC[C@](C)(O)[C@]13OC(C)(C)[C@H]([C@@H](OC(C)=O)[C@H]2OC(=O)c1ccoc1)[C@H]3OC(C)=O` (relative stereo) [TRIPTERSININ K], the IC50 in test [1], in test [3], in test [4], in test [5] and in test [6] was greater than 1000 nM each time. In addition, in test [2], the inhibition (commonly the percentage by which the read-out fell short of the control) at 5 µM was 49.9%.

As for `CC(=O)OC[C@]12[C@H](OC(C)=O)[C@H](OC(C)=O)[C@@H]3[C@@H](OC(C)=O)[C@@]14O[C@@]3(C)COC(=O)c1cccnc1C(C)C(C)C(=O)O[C@@H]([C@H](OC(C)=O)[C@@H]2OC(C)=O)[C@]4(C)O` (some centres not stated) [EUONYMINE], the IC50 in test [1], in test [3], in test [4], in test [5] and in test [6] was greater than 1000 nM in each case.

On to `CC(=O)O[C@@H]1[C@@H]2[C@@H](O)[C@@]34O[C@@]2(C)COC(=O)c2cnccc2C(C)C(C)(O)C(=O)O[C@@H]([C@H](OC(C)=O)[C@H](OC(C)=O)[C@@]3(COC(=O)c2ccoc2)[C@@H]1OC(C)=O)[C@]4(C)O` (some centres not stated) [HYPOGLAUNINE E], for which the IC50 in test [1], in test [3], in test [4], in test [5] and in test [6] was greater than 1000 nM each time.

With `CC(=O)OC[C@@]12[C@@H](OC(=O)/C=C\c3ccccc3)CC[C@](C)(O)[C@]13OC(C)(C)[C@H]([C@@H](OC(C)=O)[C@H]2OC(=O)c1cccnc1)[C@H]3OC(C)=O` (relative stereo) [TRIPTERSININ E], the IC50 in test [1], in test [3], in test [4], in test [5] and in test [6] was greater than 1000 nM in each case.

On to `CC(=O)OC[C@]12[C@H](OC(C)=O)[C@H](OC(C)=O)[C@@H]3[C@@H](OC(C)=O)[C@@]14O[C@@]3(C)COC(=O)c1cccnc1CCC(C)C(=O)O[C@@H]([C@H](OC(C)=O)[C@@H]2OC(C)=O)[C@]4(C)O` (some centres not stated) [EUONINE], for which the IC50 in test [1], in test [3], in test [4], in test [5] and in test [6] was greater than 1000 nM each time. This molecule had an inhibition at 5 µM in test [2] of 54.7%.

For the molecule `CC(=O)OC[C@@]12[C@@H](OC(=O)c3ccoc3)CC[C@](C)(O)[C@]13OC(C)(C)[C@H]([C@@H](OC(=O)c1cccnc1)[C@H]2OC(=O)c1ccoc1)[C@H]3OC(C)=O` (relative stereo) [TRIPTERSININ H], the IC50 in test [1], in test [3], in test [4], in test [5] and in test [6] was greater than 1000 nM throughout.

Turning to `CC(=O)O[C@@H]1[C@@H]2[C@@H](OC(C)=O)[C@@]34O[C@@]2(C)COC(=O)c2cnccc2C(C)C(C)(O)C(=O)O[C@@H]([C@H](OC(C)=O)[C@H](OC(C)=O)[C@@]3(COC(=O)c2ccco2)[C@@H]1OC(C)=O)[C@]4(C)O` (some centres not stated) [HYPOGLAUNINE A], the IC50 in test [1], in test [3], in test [4], in test [5] and in test [6] was greater than 1000 nM each time.

Consider `CC(=O)OC[C@@]12[C@@H](OC(=O)/C=C/c3ccccc3)CC[C@](C)(O)[C@]13OC(C)(C)[C@H]([C@@H](OC(C)=O)[C@H]2OC(=O)c1cccnc1)[C@H]3O` (relative stereo) [TRIPTERSININ C], for which the IC50 in test [1], in test [3], in test [4], in test [5] and in test [6] was greater than 1000 nM in each case.

Take `CC(=O)OC[C@]12[C@H](OC(C)=O)[C@H](OC(C)=O)[C@@H]3[C@@H](OC(C)=O)[C@@]14O[C@@]3(C)COC(=O)c1cnccc1C(C)C(C)C(=O)O[C@@H]([C@H](O)[C@@H]2OC(C)=O)[C@]4(C)O` (some centres not stated) [WILFORDININE A]: the IC50 in test [1], in test [3], in test [4], in test [5] and in test [6] was greater than 1000 nM in each case. Further, the inhibition at 5 µM in test [2] was 59%.

Consider `CC(=O)OC[C@@]12[C@@H](OC(=O)/C=C\c3ccccc3)CC[C@](C)(O)[C@]13OC(C)(C)[C@H]([C@@H](OC(C)=O)[C@H]2OC(=O)c1cccnc1)[C@H]3O` (relative stereo) [TRIPTERSININ D], for which the IC50 in test [1], in test [3], in test [4], in test [5] and in test [6] was greater than 1000 nM in each case.

Turning to `CC(=O)OC[C@@]12[C@@H](OC(=O)/C=C\c3ccccc3)CC[C@](C)(O)[C@]13OC(C)(C)[C@H](C(=O)[C@H]2OC(=O)c1cccnc1)[C@H]3O` (relative stereo) [TRIPTERSININ B], the IC50 in test [1], in test [3], in test [4], in test [5] and in test [6] was greater than 1000 nM in each case.

Take `C/C=C(\C)C(=O)O[C@H]1[C@H](OC(C)=O)[C@@H]2[C@@H](OC(=O)c3cccnc3)[C@@]3(OC2(C)C)[C@@]1(COC(C)=O)[C@@H](OC(C)=O)CC[C@]3(C)O` (relative stereo): the IC50 in test [1], in test [3], in test [4], in test [5] and in test [6] was greater than 1000 nM throughout.

Turning to `CC(=O)OC[C@]12[C@@H](OC(C)=O)[C@H](OC(C)=O)[C@@H]3[C@@H](OC(C)=O)[C@@]14O[C@@]3(C)COC(=O)c1cnccc1CCC(C)C(=O)O[C@@H]([C@H](OC(C)=O)[C@@H]2OC(C)=O)[C@]4(C)O` (some centres not stated) [WILFORDININE E], the IC50 in test [1], in test [3], in test [4], in test [5] and in test [6] was greater than 1000 nM in each case.

In turn, `C[C@@H]1C[C@H]2[C@@H]3CCC4=CC(=O)C=C[C@]4(C)[C@@]3(F)[C@@H](O)C[C@]2(C)[C@@]1(O)C(=O)CO` [DEXAMETHASONE] registered an inhibition at 5 µM in test [2] of 70.4%.

Turning to `CC(=O)OC[C@@]12[C@@H](OC(C)=O)CC[C@](C)(O)[C@]13OC(C)(C)[C@H]([C@@H](O)[C@H]2OC(=O)c1ccoc1)[C@H]3OC(=O)c1ccoc1` (relative stereo) [TRIPTERSININ J], the half-maximal inhibitory concentration (IC50) in test [1], in test [3], in test [4], in test [5] and in test [6] was greater than 1000 nM throughout.

In the case of `CC(=O)OC[C@]12[C@H](OC(C)=O)[C@H](OC(C)=O)[C@@H]3[C@@H](OC(C)=O)[C@@]14O[C@@]3(C)COC(=O)c1cnccc1C(C)C(C)C(=O)O[C@@H]([C@H](OC(C)=O)[C@@H]2OC(C)=O)[C@]4(C)O` (some centres not stated) [PERITASSIN A], the IC50 in test [1], in test [3], in test [4], in test [5] and in test [6] was greater than 1000 nM throughout. In addition, at 5 µM the inhibition in test [2] was 48.2%.

Consider `CC(=O)OC[C@@]12[C@@H](OC(C)=O)CC[C@](C)(O)[C@]13OC(C)(C)[C@H]([C@@H](OC(=O)c1cccnc1)[C@H]2OC(=O)c1ccoc1)[C@H]3OC(C)=O` (relative stereo) [TRIPTERSININ G], for which the IC50 in test [1], in test [3], in test [4], in test [5] and in test [6] was greater than 1000 nM throughout.

Turning to `CC(=O)OC[C@@]12[C@@H](OC(C)=O)CC[C@](C)(O)[C@]13OC(C)(C)[C@H]([C@@H](OC(C)=O)[C@H]2OC(=O)c1ccoc1)[C@H]3OC(=O)c1cccnc1` (relative stereo) [TRIPTERSININ F], the IC50 in test [1], in test [3], in test [4], in test [5] and in test [6] was greater than 1000 nM in each case.

For `CC(=O)OC[C@@]12[C@@H](OC(=O)/C=C/c3ccccc3)CC[C@](C)(O)[C@]13OC(C)(C)[C@H](C(=O)[C@H]2OC(=O)c1cccnc1)[C@H]3O` (relative stereo) [TRIPTERSININ A], the IC50 in test [1], in test [3], in test [4], in test [5] and in test [6] was greater than 1000 nM in each case. In addition, in test [2], testing at 5 µM gave an inhibition of 47.3%.

In the case of `CC(=O)OC[C@]12[C@H](OC(C)=O)[C@H](OC(C)=O)[C@@H]3[C@@H](OC(C)=O)[C@@]14O[C@@]3(C)COC(=O)c1cccnc1CCC(C)(O)C(=O)O[C@@H]([C@H](OC(=O)c1ccco1)[C@@H]2OC(C)=O)[C@]4(C)O` (some centres not stated) [WILFORTRINE], the half-inhibitory concentration (IC50) in test [1], in test [3], in test [4], in test [5] and in test [6] was greater than 1000 nM in each case.

As to `CC(=O)OC[C@@]12[C@@H](OC(=O)c3ccoc3)CC[C@](C)(O)[C@]13OC(C)(C)[C@H]([C@@H](OC(C)=O)[C@H]2OC(=O)c1ccoc1)[C@H]3O` (relative stereo) [TRIPTERSININ I], the IC50 in test [1], in test [3], in test [4], in test [5] and in test [6] was greater than 1000 nM in each case. In test [2], this molecule registered an inhibition at 5 µM of 45.5%.

(Values after ChEMBL document CHEMBL2331283, “Anti-inflammatory sesquiterpene derivatives from the leaves of Tripterygium wilfordii” (J Nat Prod, 2013).)
